The values below come from ChEMBL document CHEMBL1914339, “Design, synthesis and biological evaluation of pyridine acyl sulfonamide derivatives as novel COX-2 inhibitors” (Bioorg Med Chem, 2011).

In general, IC50 refers to the concentration that inhibits the measured activity by half.

Prostaglandin G/H synthase 2 (Mus musculus), sequence (Q05769 whole entry, looked up): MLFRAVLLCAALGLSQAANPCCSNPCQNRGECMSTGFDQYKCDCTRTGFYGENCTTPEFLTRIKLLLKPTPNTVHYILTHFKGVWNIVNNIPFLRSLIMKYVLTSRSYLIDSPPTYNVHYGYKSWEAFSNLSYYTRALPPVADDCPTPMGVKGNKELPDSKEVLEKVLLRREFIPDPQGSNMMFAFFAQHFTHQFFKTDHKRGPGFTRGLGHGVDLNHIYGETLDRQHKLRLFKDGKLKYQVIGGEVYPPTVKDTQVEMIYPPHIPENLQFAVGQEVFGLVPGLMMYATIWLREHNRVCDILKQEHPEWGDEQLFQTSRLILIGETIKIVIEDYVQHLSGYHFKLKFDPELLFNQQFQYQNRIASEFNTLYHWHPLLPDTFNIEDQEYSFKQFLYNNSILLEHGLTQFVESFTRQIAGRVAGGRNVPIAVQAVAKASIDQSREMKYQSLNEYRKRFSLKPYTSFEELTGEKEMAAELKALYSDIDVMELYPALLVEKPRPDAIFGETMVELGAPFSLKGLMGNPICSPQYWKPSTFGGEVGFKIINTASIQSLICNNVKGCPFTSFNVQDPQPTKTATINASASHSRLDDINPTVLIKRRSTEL

The subject of the first assay is RAW264.7. Kind of assay: Antiinflammatory activity in mouse RAW264.7 cells assessed as inhibition of LPS-induced PGE2 production. It is filed as functional, cell-based.
Settings: not given
Turning to `Cc1ccc(S(=O)(=O)NC(=O)c2ccccn2)cc1`, the IC50 was 5.9 µM.
With `Cc1ccc(S(=O)(=O)NC(=O)c2cncc(C(=O)NS(=O)(=O)c3ccc(C)cc3)c2)cc1`, the IC50 was 2.2 µM.
Take `O=C(NS(=O)(=O)c1ccc(Br)cc1)c1cncc(C(=O)NS(=O)(=O)c2ccc(Br)cc2)c1`: the IC50 was determined as 1.2 µM.
With `O=C(NS(=O)(=O)c1ccc(F)cc1)c1ccccn1`, the 50% inhibitory concentration (IC50) turned out to be 3.3 µM.
The same measure, in the same setting: to `O=C(NS(=O)(=O)c1ccc(Cl)cc1)c1ccncc1` belongs 8.9 µM; to `O=C(NS(=O)(=O)c1ccccc1)c1ccccn1`, 4.5 µM; to `O=C(NS(=O)(=O)c1ccc(F)cc1)c1cncc(C(=O)NS(=O)(=O)c2ccc(F)cc2)c1`, 1.9 µM.
Take `O=C(NS(=O)(=O)c1ccc(F)cc1)c1cccc(C(=O)NS(=O)(=O)c2ccc(F)cc2)n1`: the IC50 is 1.1 µM.
As to `O=C(NS(=O)(=O)c1ccccc1)c1cncc(C(=O)NS(=O)(=O)c2ccccc2)c1`, the concentration for half-maximal inhibition (IC50) was 2.6 µM.
Turning to `O=C(NS(=O)(=O)c1ccc(F)cc1)c1cccnc1`, the IC50 is 8.6 µM.
Consider `O=C(NS(=O)(=O)c1ccc(Br)cc1)c1ccccn1`, for which the half-inhibitory concentration (IC50) was determined as 1.9 µM.
Take `Cc1ccc(S(=O)(=O)NC(=O)c2ccncc2)cc1`: the half-maximal inhibitory concentration (IC50) came to 9.8 µM.

The subject of another assay is B16-F10. Kind of assay: Antiproliferative activity against mouse B16F10 cells after 48 hrs by MTT colorimetric assay. The settings on record: B16-F10, 48 h. It is filed as functional, cell-based. Summed up:
(§1)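 Cells seeded at 2 × 10⁴ cells/ml and grown 24 h, then exposed in exponential growth to final compound concentrations of 0.1 to 100 for 48 h. Survival read by MTT (0.5 mg/mL in DMEM, 4 h) with absorbance at 570 nm. Three replicate wells per concentration; each assay run at least three times.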
On to `Cc1ccc(S(=O)(=O)NC(=O)c2ccccn2)cc1`, for which the IC50 amounted to 16.7 µM.
The compound `Cc1ccc(S(=O)(=O)NC(=O)c2cncc(C(=O)NS(=O)(=O)c3ccc(C)cc3)c2)cc1` registered a half-inhibitory concentration (IC50) of 9.2 µM.
On the same count and under the same terms, the value for `O=C(NS(=O)(=O)c1ccc(Br)cc1)c1cncc(C(=O)NS(=O)(=O)c2ccc(Br)cc2)c1` was 7.2 µM; that for `O=C(NS(=O)(=O)c1ccc(F)cc1)c1ccccn1` was 10.9 µM.
The compound `O=C(NS(=O)(=O)c1ccc(Cl)cc1)c1ccncc1` gave an IC50 of 12.4 µM.
As to `O=C(NS(=O)(=O)c1ccccc1)c1ccccn1`, the 50% inhibitory concentration (IC50) was found to be 14.2 µM.
Same read-out and setting: the value for `O=C(NS(=O)(=O)c1ccc(F)cc1)c1cncc(C(=O)NS(=O)(=O)c2ccc(F)cc2)c1` was 8.8 µM; that for `O=C(NS(=O)(=O)c1ccc(F)cc1)c1cccc(C(=O)NS(=O)(=O)c2ccc(F)cc2)n1` was 10 µM.
Still for that read-out and setting: to `O=C(NS(=O)(=O)c1ccccc1)c1cncc(C(=O)NS(=O)(=O)c2ccccc2)c1` belongs 11.3 µM.
For the compound `O=C(NS(=O)(=O)c1ccc(F)cc1)c1cccnc1`, inhibition was half-maximal at 13.8 µM (IC50).
For `O=C(NS(=O)(=O)c1ccc(Br)cc1)c1ccccn1`, the half-maximal inhibitory concentration (IC50) amounted to 8.5 µM.
The same measure, in the same setting: the value for `Cc1ccc(S(=O)(=O)NC(=O)c2ccncc2)cc1` was 16.2 µM.

In a further assay the target is Prostaglandin G/H synthase 1 (Mus musculus) (UniProt P22437).
Prostaglandin G/H synthase 1 (Mus musculus), sequence (P22437 whole entry, looked up): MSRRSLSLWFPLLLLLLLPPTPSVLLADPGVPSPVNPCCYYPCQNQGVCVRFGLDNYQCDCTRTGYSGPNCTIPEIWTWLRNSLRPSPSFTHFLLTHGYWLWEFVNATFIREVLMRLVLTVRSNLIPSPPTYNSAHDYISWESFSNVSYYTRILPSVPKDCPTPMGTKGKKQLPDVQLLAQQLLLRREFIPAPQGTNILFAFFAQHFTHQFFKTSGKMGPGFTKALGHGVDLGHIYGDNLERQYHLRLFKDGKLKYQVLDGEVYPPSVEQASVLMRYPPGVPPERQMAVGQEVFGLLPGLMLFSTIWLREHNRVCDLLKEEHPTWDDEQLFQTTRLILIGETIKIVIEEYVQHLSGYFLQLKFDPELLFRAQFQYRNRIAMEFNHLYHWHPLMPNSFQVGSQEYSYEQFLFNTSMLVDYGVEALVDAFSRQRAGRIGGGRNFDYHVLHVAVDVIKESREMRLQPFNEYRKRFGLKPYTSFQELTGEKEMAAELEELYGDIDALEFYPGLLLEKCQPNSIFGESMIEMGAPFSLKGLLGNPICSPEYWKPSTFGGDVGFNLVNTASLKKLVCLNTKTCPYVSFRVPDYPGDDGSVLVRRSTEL
Settings: not given
In the case of `Cc1ccc(S(=O)(=O)NC(=O)c2ccccn2)cc1`, the IC50 is over 50 µM.
Still for that read-out and setting: to `Cc1ccc(S(=O)(=O)NC(=O)c2cncc(C(=O)NS(=O)(=O)c3ccc(C)cc3)c2)cc1` belongs over 50 µM; to `O=C(NS(=O)(=O)c1ccc(Br)cc1)c1cncc(C(=O)NS(=O)(=O)c2ccc(Br)cc2)c1`, 42.5 µM.
Consider `O=C(NS(=O)(=O)c1ccc(F)cc1)c1ccccn1`, for which the concentration for half-maximal inhibition (IC50) is 43.8 µM.
Compound `O=C(NS(=O)(=O)c1ccc(Cl)cc1)c1ccncc1` had a concentration for half-maximal inhibition (IC50) of 41.2 µM.
`O=C(NS(=O)(=O)c1ccccc1)c1ccccn1` came in with an IC50 of over 50 µM.
Turning to `O=C(NS(=O)(=O)c1ccc(F)cc1)c1cncc(C(=O)NS(=O)(=O)c2ccc(F)cc2)c1`, the concentration for half-maximal inhibition (IC50) is 40.2 µM.
For `O=C(NS(=O)(=O)c1ccc(F)cc1)c1cccc(C(=O)NS(=O)(=O)c2ccc(F)cc2)n1`, it took 40.3 µM to reach half-maximal inhibition (IC50).
For the compound `O=C(NS(=O)(=O)c1ccccc1)c1cncc(C(=O)NS(=O)(=O)c2ccccc2)c1`, the IC50 came out at 36.9 µM.
`O=C(NS(=O)(=O)c1ccc(F)cc1)c1cccnc1` yielded an IC50 of over 50 µM.
In the case of `O=C(NS(=O)(=O)c1ccc(Br)cc1)c1ccccn1`, the 50% inhibitory concentration (IC50) was over 50 µM.
The compound `Cc1ccc(S(=O)(=O)NC(=O)c2ccncc2)cc1` yielded an IC50 of over 50 µM.

Another assay deals with MCF7. The assay is described as follows: Antiproliferative activity against human MCF7 cells after 48 hrs by MTT colorimetric assay. It is filed as functional, cell-based. The settings on record: MCF7, 48 h. The gist of the method:
as §1
`Cc1ccc(S(=O)(=O)NC(=O)c2ccccn2)cc1` showed an IC50 of 11.8 µM.
`Cc1ccc(S(=O)(=O)NC(=O)c2cncc(C(=O)NS(=O)(=O)c3ccc(C)cc3)c2)cc1` came in with an IC50 of 10.8 µM.
`O=C(NS(=O)(=O)c1ccc(Br)cc1)c1cncc(C(=O)NS(=O)(=O)c2ccc(Br)cc2)c1`: 4.1 µM corresponded to half-maximal inhibition (IC50).
In turn, `O=C(NS(=O)(=O)c1ccc(F)cc1)c1ccccn1` yielded an IC50 of 11 µM.
For `O=C(NS(=O)(=O)c1ccc(Cl)cc1)c1ccncc1`, the IC50 was 10.1 µM.
Regarding `O=C(NS(=O)(=O)c1ccccc1)c1ccccn1`, the IC50 was determined as 10.6 µM.
The compound `O=C(NS(=O)(=O)c1ccc(F)cc1)c1cncc(C(=O)NS(=O)(=O)c2ccc(F)cc2)c1` returned an IC50 of 7.9 µM.
As for `O=C(NS(=O)(=O)c1ccc(F)cc1)c1cccc(C(=O)NS(=O)(=O)c2ccc(F)cc2)n1`, the IC50 was 4.6 µM.
In turn, `O=C(NS(=O)(=O)c1ccccc1)c1cncc(C(=O)NS(=O)(=O)c2ccccc2)c1` came in with a concentration for half-maximal inhibition (IC50) of 10.6 µM.
Turning to `O=C(NS(=O)(=O)c1ccc(F)cc1)c1cccnc1`, the IC50 came out at 10.6 µM.
The same measure, in the same setting: the value for `O=C(NS(=O)(=O)c1ccc(Br)cc1)c1ccccn1` was 6.8 µM.
Compound `Cc1ccc(S(=O)(=O)NC(=O)c2ccncc2)cc1` showed an IC50 of 14.1 µM.

For another assay, the system named is HepG2. Kind of assay: Antiproliferative activity against human HepG2 cells after 48 hrs by MTT colorimetric assay. Type of assay: functional, cell-based. The settings on record: HepG2, 48 h. Summed up:
as §1
In the case of `Cc1ccc(S(=O)(=O)NC(=O)c2ccccn2)cc1`, the IC50 was 12.1 µM.
The same measure, in the same setting: the value for `Cc1ccc(S(=O)(=O)NC(=O)c2cncc(C(=O)NS(=O)(=O)c3ccc(C)cc3)c2)cc1` was 10 µM.
`O=C(NS(=O)(=O)c1ccc(Br)cc1)c1cncc(C(=O)NS(=O)(=O)c2ccc(Br)cc2)c1` yielded an IC50 of 3.3 µM.
On the same count and under the same terms, the value for `O=C(NS(=O)(=O)c1ccc(F)cc1)c1ccccn1` was 8.5 µM; that for `O=C(NS(=O)(=O)c1ccc(Cl)cc1)c1ccncc1` was 7.9 µM.
Turning to `O=C(NS(=O)(=O)c1ccccc1)c1ccccn1`, the midpoint of inhibition, the IC50, lay at 9.9 µM.
Same read-out and setting: the value for `O=C(NS(=O)(=O)c1ccc(F)cc1)c1cncc(C(=O)NS(=O)(=O)c2ccc(F)cc2)c1` was 6.2 µM; that for `O=C(NS(=O)(=O)c1ccc(F)cc1)c1cccc(C(=O)NS(=O)(=O)c2ccc(F)cc2)n1` was 3.7 µM; that for `O=C(NS(=O)(=O)c1ccccc1)c1cncc(C(=O)NS(=O)(=O)c2ccccc2)c1` was 9.2 µM.
In turn, `O=C(NS(=O)(=O)c1ccc(F)cc1)c1cccnc1` came in with an IC50 of 9 µM.
With `O=C(NS(=O)(=O)c1ccc(Br)cc1)c1ccccn1`, the half-maximal inhibitory concentration (IC50) is 5 µM.
With `Cc1ccc(S(=O)(=O)NC(=O)c2ccncc2)cc1`, the IC50 is 20.2 µM.

Another assay has as its target Prostaglandin G/H synthase 2 (Mus musculus) (UniProt Q05769).
Settings: not given
As to `Cc1ccc(S(=O)(=O)NC(=O)c2ccccn2)cc1`, the IC50 was found to be 8 µM.
Turning to `Cc1ccc(S(=O)(=O)NC(=O)c2cncc(C(=O)NS(=O)(=O)c3ccc(C)cc3)c2)cc1`, the IC50 came to 8.5 µM.
Consider `O=C(NS(=O)(=O)c1ccc(Br)cc1)c1cncc(C(=O)NS(=O)(=O)c2ccc(Br)cc2)c1`, for which the midpoint of inhibition, the IC50, lay at 2.8 µM.
Still for that read-out and setting: to `O=C(NS(=O)(=O)c1ccc(F)cc1)c1ccccn1` belongs 6.3 µM; to `O=C(NS(=O)(=O)c1ccc(Cl)cc1)c1ccncc1`, 12.6 µM; to `O=C(NS(=O)(=O)c1ccccc1)c1ccccn1`, 8.8 µM.
Take `O=C(NS(=O)(=O)c1ccc(F)cc1)c1cncc(C(=O)NS(=O)(=O)c2ccc(F)cc2)c1`: the midpoint of inhibition, the IC50, lay at 5.6 µM.
On to `O=C(NS(=O)(=O)c1ccc(F)cc1)c1cccc(C(=O)NS(=O)(=O)c2ccc(F)cc2)n1`, for which the 50% inhibitory concentration (IC50) amounted to 2.6 µM.
For the compound `O=C(NS(=O)(=O)c1ccccc1)c1cncc(C(=O)NS(=O)(=O)c2ccccc2)c1`, the concentration for half-maximal inhibition (IC50) was found to be 7.9 µM.
`O=C(NS(=O)(=O)c1ccc(F)cc1)c1cccnc1`: half-maximal inhibition (IC50) required 11.7 µM.
Compound `O=C(NS(=O)(=O)c1ccc(Br)cc1)c1ccccn1` registered an IC50 of 3.6 µM.
`Cc1ccc(S(=O)(=O)NC(=O)c2ccncc2)cc1` gave an IC50 of 19.4 µM.
